Results taken from ChEMBL document CHEMBL3272264, “(+)- and (-)-3-Methoxycyproheptadine. A comparative evaluation of the antiserotonin, antihistaminic, anticholinergic, and orexigenic properties with cyproheptadine” (1977).

Key:
Format in all cases: functional
Felis catus [1] = assay: Orexigenic activity in cat assessed as food consumption at 0.0312 mg/kg, po (reference value: 126 +/- 26 to 155 +/- 33 g)
Felis catus [2] = assay: Orexigenic activity in cat assessed as food consumption at 0. 0312 mg/kg, po (reference value: 126 +/- 34 to 150 +/- 52 g)
Felis catus [3] = assay: Orexigenic activity in cat assessed as food consumption at 0.25 mg/kg, po (reference value: 118 +/- 52 to 143 +/- 37 g)
Felis catus [4] = assay: Orexigenic activity in cat assessed as food consumption at 0. 0312 mg/kg, po (reference value: 107 +/- 29 to 146 +/- 24 g)
Felis catus [5] = assay: Orexigenic activity in cat assessed as food consumption at 0. 25 mg/kg, po (reference value: 119 +/- 39 to 155 +/- 34 g)
Felis catus [6] = assay: Orexigenic activity in cat assessed as food consumption at 0. 25 mg/kg, po (reference value: 114 +/- 25 to 147 +/- 42 g)
Rattus norvegicus = assay: Antiserotonin activity against po dosed Sprague-Dawley rat assessed as inhibition of serotonin-induced edema of right hind paw compound administered 1 hr prior to serotonin challenge
Procedure, shortened: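 Male rats, 140-210 g, dosed orally 1 h before 5 µg serotonin (base) into the right hind paw; saline (0.05 mL) into the left paw. Feet removed and weighed 30 min later; percent inhibition of serotonin weight gain versus saline paw. Doses 0.156-80 mg/kg, 4-16 rats per dose. ED50 from log-dose regression.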

Mus musculus = assay: Anticholinergic activity in po dosed CF-1 mouse assessed as dose required to increase pupil diameter to 1.5 micrometer after 1 hr
Procedure, shortened: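 Female CF-1 mice dosed orally, five dose levels, ten mice per dose. Pupil diameter measured with an ocular micrometer 1 h after dosing. ED1.5 is the dose raising pupil diameter to 1.5 micrometer units, derived by regression of response on log dose (Finney).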

Cavia porcellus = assay: Antihistaminic activity against ip dosed Duncan-Harley guinea pig assessed as inhibition of histamine aerosol-induced bronchoconstriction compound administered 30 mins prior to histamine challenge
Procedure, shortened: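 Guinea pigs of either sex, 200-300 g. Compound given ip as a suspension in 1% methylcellulose. 30 min later, 3-min exposure to histamine aerosol (0.5% base) in individual chambers, then 10 min observation. Dose range 0.031-6.25 mg/kg, 3-4 levels, 5-10 animals per level. ED50 is the dose protecting 50% from bronchoconstriction death, from log-dose regression.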

Felis catus [7] = assay: Orexigenic activity in cat assessed as food consumption at 0. 25 mg/kg, po (reference value: 179 +/- 31 g)

Row | Compound | Activity (Felis catus [1]) [g] | Activity (Felis catus [2]) [g] | Activity (Felis catus [3]) [g] | Activity (Felis catus [4]) [g] | Activity (Felis catus [5]) [g] | Activity (Felis catus [6]) [g] | ED50 (Rattus norvegicus) [mg/kg] | ED (Mus musculus) [mg/kg] | ED50 (Cavia porcellus) [mg/kg] | Activity (Felis catus [7]) [g]
1 | COc1ccc2c(c1)C(=C1CCN(C)CC1)c1ccccc1C=C2 | 110 | 131 | 143 | 115 | 140 | 134 | – | – | – | –
2 | CN1CCC(=C2c3ccccc3C=Cc3ccccc32)CC1 [CYPROHEPTADINE] | – | – | – | – | – | – | 0.24 | 6 | 0.077 | 220
